Measured values gathered from unrelated publications.
Compare with care: the assays were run in different laboratories.
Effect on: cell growth or viability

SMILES | cell line | method | time | CC50
O=c1[nH]c(=O)c2ncn(C[C@@H](CO)OCP(=O)(O)O)c2[nH]1 | HEL | – | 72 h | > 300 µM
Cc1ccn2c(C(=O)N3CCN(Cc4cn(-c5ccccc5Cl)nn4)CC3)c(C)nc2c1 | HeLa | resazurin | – | > 100 µM
CCOP(=O)(OCC)[C@@H]1C[C@H](n2cc(Cn3ccc(=O)[nH]c3=O)nn2)ON1C (racemic) | HEL | – | 72 h | > 100 µM
Cc1nc2ccc(Cl)cn2c1C(=O)N1CCN(CCn2cc(C3CC3)nn2)CC1 | HeLa | resazurin | – | > 100 µM
C[C@H](NC(=O)[C@]1(Cc2ccccc2)CCN1C(=O)OCc1ccccc1)C(=O)NC(C)(C)C | HEL | – | 72 h | > 100 µM
CCOP(=O)(OCC)[C@@H]1C[C@H](n2cc(Cn3cc(C)c(=O)[nH]c3=O)nn2)ON1C (racemic) | HEL | – | 72 h | > 100 µM
Nc1nc(O)c2ncn(COC(CO)CO)c2n1 | HEL | – | 72 h | 63 µM
COc1ccc(S(=O)(=O)ON=C2C=C(C)C(=O)C(C)=C2)cc1 | HPAC | – | – | > 30 µM
Cc1nc2ccc(Cl)cn2c1C(=O)N1CCN(Cc2cn(-c3ccc(F)cc3)nn2)CC1 | HeLa | resazurin | – | > 100 µM
CCOP(=O)(OCC)[C@@H]1C[C@@H](n2cc(Cn3cnc4c(N)ncnc43)nn2)ON1C (racemic) | HEL | – | 72 h | > 100 µM
O=c1[nH]c(=O)c2ncn(CCOCP(=O)(O)O)c2[nH]1 | HEL | – | 72 h | 111 µM
